Broadly, the IC50 is the midpoint of a concentration-inhibition curve. A high value points to a need for much substance.

For assay [1], the target named is T1, GluN1/GluN2D (Rattus norvegicus, UniProt P35439+Q62645). Description: Two electrode voltage clamp recording, Xenopus oocytes. It counts as cell-based.
For assay [2], the target named is T2, GluN1/GluN2B (Rattus norvegicus, UniProt P35439+Q00960). Description: Two electrode voltage clamp recording, Xenopus oocytes. Type of assay: cell-based. The settings on record: read-out: response, % of control. The essentials: (§1)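 Defolliculated stage V–VI Xenopus laevis oocytes were injected with GluN1 and GluN2 cRNA at a 1:2 ratio (0.2–10 ng total) and recorded 2–5 days later at 23 °C by two-electrode voltage clamp at −40 mV, with gravity-fed solutions. Currents evoked by 100 μM glutamate plus 30 μM glycine were measured with 100 μM test compound, as % of control; n = 6 oocytes.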
Background: Two-electrode voltage clamp holds a large cell at a set potential and records current.

Assay [3] concerns the target T3, GluN1/GluN2A (Rattus norvegicus, UniProt P35439+Q00959). Described as above. Type of assay: cell-based. The note with it: read-out: response, % of control. A digest of the protocol: as §1
Assay [4] addresses T4, GluN1/GluN2C (Rattus norvegicus, UniProt P35439+Q00961). As to the kind of experiment: Two electrode voltage clamp recording, Xenopus oocytes. It counts as cell-based. The essentials:
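Xenopus oocytes expressing GluN1/GluN2 (1:2 cRNA) were clamped at −40 mV at 23 °C, 2–5 days post-injection, with 30 μM glycine in all solutions. Test compound was applied at increasing concentrations during saturating 100 μM glutamate/30 μM glycine. […] Data came from 5–22 oocytes, 2–3 batches.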

For assay [5], the target named is T3, GluN1/GluN2A. The settings on record: cited from earlier work.
The target in assay [6] is T2, GluN1/GluN2B. The note with it: cited from earlier work.
The target of assay [7] is T1, GluN1/GluN2D. The note with it: cited from earlier work.
The target of assay [8] is T4, GluN1/GluN2C. The settings on record: cited from earlier work.
For assay [9], the target named is T3, GluN1/GluN2A. The note with it: cited from earlier work. The source holds these as a separate data set.
Assay [10] has as its target T2, GluN1/GluN2B. The settings on record: cited from earlier work. The source holds these as a separate data set.
In assay [11] the test system is GluN2C- and GluN2D-containing NMDARs. Description: Two electrode voltage clamp recording, Xenopus oocytes, CIQ-sensitive subunits. It counts as cell-based, rat.
[12] abbreviates: saturating glutamate and glycine, oocytes.

T1 sequence (Q62645 28-1323, other chains not shown): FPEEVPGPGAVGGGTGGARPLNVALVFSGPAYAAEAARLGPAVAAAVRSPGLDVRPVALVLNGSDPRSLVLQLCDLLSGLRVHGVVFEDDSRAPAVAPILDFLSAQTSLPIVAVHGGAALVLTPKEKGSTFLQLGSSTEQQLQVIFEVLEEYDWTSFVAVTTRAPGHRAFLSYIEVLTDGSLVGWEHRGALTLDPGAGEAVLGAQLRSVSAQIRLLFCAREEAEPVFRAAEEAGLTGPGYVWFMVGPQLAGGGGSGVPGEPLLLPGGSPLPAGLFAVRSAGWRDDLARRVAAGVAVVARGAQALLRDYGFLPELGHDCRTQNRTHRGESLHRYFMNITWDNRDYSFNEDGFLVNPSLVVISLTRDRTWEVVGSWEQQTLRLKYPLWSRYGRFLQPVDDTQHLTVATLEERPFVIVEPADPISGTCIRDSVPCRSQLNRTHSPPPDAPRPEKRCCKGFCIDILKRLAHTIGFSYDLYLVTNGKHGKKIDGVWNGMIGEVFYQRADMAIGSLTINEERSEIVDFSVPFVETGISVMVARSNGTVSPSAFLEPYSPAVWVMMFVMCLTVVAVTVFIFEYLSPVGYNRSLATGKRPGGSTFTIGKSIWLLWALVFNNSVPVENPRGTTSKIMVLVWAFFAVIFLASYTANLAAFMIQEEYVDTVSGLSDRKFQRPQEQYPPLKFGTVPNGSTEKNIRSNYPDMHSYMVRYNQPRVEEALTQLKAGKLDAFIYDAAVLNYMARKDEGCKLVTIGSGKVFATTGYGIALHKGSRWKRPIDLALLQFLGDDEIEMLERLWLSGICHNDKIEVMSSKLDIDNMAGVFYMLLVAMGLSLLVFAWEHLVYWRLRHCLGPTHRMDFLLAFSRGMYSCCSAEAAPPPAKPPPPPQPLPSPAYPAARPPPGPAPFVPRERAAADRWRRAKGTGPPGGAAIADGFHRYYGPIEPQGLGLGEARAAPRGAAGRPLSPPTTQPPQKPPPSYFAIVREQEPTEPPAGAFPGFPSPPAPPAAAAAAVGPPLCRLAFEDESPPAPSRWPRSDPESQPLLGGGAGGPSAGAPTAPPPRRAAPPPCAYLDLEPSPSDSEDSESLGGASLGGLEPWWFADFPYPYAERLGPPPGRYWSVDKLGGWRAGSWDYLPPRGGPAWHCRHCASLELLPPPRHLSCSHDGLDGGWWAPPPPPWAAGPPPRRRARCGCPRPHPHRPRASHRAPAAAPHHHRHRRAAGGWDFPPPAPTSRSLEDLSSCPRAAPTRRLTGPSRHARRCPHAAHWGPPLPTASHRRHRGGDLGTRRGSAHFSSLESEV
T3 sequence (Q00959 23-1464, other chains not shown): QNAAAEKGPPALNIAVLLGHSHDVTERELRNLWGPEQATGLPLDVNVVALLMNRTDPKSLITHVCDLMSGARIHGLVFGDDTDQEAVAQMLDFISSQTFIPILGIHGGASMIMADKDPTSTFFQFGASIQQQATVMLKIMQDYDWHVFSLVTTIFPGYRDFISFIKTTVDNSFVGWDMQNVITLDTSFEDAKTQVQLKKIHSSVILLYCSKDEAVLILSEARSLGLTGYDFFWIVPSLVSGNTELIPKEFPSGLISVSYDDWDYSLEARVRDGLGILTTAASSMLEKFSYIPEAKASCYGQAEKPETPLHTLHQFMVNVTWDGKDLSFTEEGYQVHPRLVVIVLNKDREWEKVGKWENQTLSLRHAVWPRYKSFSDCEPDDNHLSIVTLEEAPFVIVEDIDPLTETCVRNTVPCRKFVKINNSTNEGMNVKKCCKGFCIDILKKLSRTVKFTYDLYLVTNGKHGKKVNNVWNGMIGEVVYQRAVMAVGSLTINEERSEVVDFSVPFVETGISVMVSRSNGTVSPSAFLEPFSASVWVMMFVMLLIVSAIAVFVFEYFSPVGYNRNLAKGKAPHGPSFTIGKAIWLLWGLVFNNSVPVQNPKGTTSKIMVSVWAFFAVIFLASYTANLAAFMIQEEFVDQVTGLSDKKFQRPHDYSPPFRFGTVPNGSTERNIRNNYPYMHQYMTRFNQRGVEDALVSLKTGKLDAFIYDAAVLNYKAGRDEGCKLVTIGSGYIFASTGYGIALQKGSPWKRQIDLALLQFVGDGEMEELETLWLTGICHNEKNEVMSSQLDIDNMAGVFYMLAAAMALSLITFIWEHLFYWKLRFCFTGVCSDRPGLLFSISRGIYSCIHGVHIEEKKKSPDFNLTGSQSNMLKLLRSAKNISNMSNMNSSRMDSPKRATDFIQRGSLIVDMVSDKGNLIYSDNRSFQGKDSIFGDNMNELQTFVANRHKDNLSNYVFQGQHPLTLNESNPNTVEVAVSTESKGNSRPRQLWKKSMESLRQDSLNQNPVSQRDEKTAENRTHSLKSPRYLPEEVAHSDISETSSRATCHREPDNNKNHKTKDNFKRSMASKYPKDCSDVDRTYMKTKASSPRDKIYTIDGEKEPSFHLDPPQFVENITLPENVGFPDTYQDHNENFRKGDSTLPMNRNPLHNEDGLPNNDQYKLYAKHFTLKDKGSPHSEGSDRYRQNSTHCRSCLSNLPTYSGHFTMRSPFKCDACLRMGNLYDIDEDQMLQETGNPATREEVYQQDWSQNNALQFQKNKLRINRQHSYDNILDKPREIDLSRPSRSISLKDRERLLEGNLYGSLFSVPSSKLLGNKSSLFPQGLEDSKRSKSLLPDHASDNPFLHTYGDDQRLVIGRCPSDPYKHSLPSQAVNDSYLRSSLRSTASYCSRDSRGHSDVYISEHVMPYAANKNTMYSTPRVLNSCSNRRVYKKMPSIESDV
T2 sequence (Q00960 27-1482, other chains not shown): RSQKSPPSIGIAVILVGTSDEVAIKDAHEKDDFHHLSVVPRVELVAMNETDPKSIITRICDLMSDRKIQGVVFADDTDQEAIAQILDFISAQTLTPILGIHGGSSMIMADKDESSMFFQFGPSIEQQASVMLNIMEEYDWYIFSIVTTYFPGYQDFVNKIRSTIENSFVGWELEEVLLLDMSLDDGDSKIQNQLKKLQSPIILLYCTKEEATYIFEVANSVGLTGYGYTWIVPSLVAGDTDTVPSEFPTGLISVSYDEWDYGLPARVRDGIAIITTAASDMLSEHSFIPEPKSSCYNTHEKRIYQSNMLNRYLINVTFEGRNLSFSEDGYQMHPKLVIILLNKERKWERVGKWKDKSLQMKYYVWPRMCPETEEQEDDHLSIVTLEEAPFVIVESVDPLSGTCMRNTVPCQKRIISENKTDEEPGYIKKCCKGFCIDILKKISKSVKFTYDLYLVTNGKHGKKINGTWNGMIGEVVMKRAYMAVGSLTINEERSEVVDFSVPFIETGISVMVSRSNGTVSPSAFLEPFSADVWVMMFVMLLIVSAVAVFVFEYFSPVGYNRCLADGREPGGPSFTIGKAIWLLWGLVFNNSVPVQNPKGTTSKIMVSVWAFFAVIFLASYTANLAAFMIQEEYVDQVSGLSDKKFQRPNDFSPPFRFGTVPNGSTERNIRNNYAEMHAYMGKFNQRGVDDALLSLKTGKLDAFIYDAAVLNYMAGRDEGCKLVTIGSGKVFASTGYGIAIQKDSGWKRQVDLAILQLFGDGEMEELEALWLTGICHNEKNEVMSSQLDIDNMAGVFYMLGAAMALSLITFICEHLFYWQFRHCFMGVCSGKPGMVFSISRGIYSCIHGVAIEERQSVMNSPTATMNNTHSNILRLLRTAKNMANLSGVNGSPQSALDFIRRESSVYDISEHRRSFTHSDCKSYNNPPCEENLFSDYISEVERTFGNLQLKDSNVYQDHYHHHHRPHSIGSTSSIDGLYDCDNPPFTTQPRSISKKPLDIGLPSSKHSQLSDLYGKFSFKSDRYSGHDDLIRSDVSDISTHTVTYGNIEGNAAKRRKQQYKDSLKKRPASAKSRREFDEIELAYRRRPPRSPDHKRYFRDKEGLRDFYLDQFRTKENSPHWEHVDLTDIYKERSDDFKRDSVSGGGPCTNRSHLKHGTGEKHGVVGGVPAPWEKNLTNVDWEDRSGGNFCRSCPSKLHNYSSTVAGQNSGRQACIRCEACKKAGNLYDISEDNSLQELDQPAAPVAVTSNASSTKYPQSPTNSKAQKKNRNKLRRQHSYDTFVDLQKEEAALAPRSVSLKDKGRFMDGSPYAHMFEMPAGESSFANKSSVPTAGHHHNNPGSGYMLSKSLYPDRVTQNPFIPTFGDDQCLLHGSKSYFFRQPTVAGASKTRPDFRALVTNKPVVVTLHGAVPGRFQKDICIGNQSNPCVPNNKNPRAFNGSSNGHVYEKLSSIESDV

Regarding `CNC(=O)N1N=C(c2ccc(N)cc2)c2cc3c(cc2CC1C)OCO3` (centres unmarked) [GYKI 53655], the figures for the concentration for half-maximal inhibition (IC50) against GluN1/GluN2D [1] and on GluN1/GluN2C [4] were 133 µM and 143 µM, respectively. For the same compound, the remaining activity at 100 µM was found to be 107% on GluN1/GluN2B [2] and 104% on GluN1/GluN2A [3].

With `COc1ccc(OCC2c3cc(OC)c(OC)cc3CCN2C(=O)c2cccc(Cl)c2)cc1` (single isomer, unassigned; (+)) [CIQ, (+)-(3-chlorophenyl)(6,7-dimethoxy-1-((4-methoxyphenoxy)methyl)-3,4-dihydroisoquinolin-2(1H)-yl)methanone], the “potentiation, % of control” value on GluN1/GluN2D [1] (setting [12]) was 281% ± 10%; on GluN1/GluN2C [4] (setting [12]), 340% ± 27%. Also, the “effect on the deactivation time course following glutamate removal” value is given as “no detectable effect” on GluN1/GluN2A [5], “no detectable effect” on GluN1/GluN2D [7], “modest effects” at GluN1/GluN2C [8] and “no detectable effect” on GluN1/GluN2B [10]. Moreover, the “effect at low agonist concentrations” value at GluN1/GluN2B [6] and on GluN1/GluN2A [9] was “no effect” each time. Besides, in assay [11] (EC30 concentrations of glutamate and glycine), the “enhancement of the response at EC30 glutamate and glycine” value is no more than 5 fold. Also, the “enhancement of the response to maximally effective glutamate and glycine” value in assay [11] (maximally effective agonist) is recorded as 2 fold.

Values taken from article PMC7967294 (ACS chemical neuroscience, 2020).
